EBI2 block = EBI2 (human) antagonism; P32249; EBI2 beta-arrestin recruitment, luminescence, 7a,25-OHC stimulated; inhibition, % at 5 µM; 360,000 tested, 0.81% active; in the data active = inhibition above about 38%;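 also: enzyme fragment complementation signal reports receptor beta-arrestin coupling in cells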
Target sequence (P32249 whole entry, looked up, the tested form may be a part): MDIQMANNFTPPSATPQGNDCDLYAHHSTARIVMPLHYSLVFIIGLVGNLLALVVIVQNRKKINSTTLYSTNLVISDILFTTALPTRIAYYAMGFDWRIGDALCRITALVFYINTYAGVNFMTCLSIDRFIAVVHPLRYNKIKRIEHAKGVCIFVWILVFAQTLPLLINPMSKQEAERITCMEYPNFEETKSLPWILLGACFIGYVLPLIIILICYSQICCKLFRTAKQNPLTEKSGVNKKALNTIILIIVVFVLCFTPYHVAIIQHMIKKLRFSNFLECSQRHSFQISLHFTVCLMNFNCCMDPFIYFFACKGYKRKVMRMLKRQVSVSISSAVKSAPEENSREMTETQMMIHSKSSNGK
APJ agonist = activates the human apelin receptor APJ; P35414; CHO-K1 APJ PathHunter beta-arrestin, luminescence; 0% DMSO wells, 100% apelin; activation, % at 20 µM; 330,000 tested, 0.11% active; AID 2520;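 active = activation more than six SD over the plate average, tested at 20 µM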
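system = engineered CHO-K1 APJ arrestin reporter cells | input = 1000 cells per well | timing = overnight seeding, 90 min compound at 25 °C, 1 h detection | measured by = enzyme-fragment complementation luminescence | read-out = beta-arrestin recruitment to APJ as agonist activity, luminescent signal | control set = negative DMSO alone, positive Apelin-13 at 10 nM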
APJ antag = antagonists of human APJ apelin receptor; P35414; CHO-K1 APJ beta-arrestin complementation, luminescence; inhibition, % at 20 µM; 330,000 tested, 0.32% active; AID 2521;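 active = inhibition above about 40% at 20 µM, limit read from the data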;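 also: cells challenged with 10 nM apelin-13 agonist together with compound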
m5-HT2A agonist = mouse HTR2A agonism via beta-arrestin recruitment; P35363; CHO-K1 mHTR2A beta-arrestin complementation, luminescence; percent of 30 µM serotonin response; activation, % at 7.6 µM; 360,000 tested, 0.66% active; AID 624169;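 active = activation above a run cutoff, the mean activation of all tested compounds plus 3 SD, cut at about 14% in these data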
CCR6 antag = blocks CCL20-driven beta-arrestin recruitment at human CCR6. P51684. CHO-K1 CCR6 PathHunter beta-arrestin, luminescence, CCL20-stimulated. inhibition, % at 20 µM. 340,000 tested, 0.49% active. AID 493098;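 active = compounds whose inhibition of the agonist-driven luminescence signal at 20 µM reaches about 50%, limit read from the data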;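 also: cells stimulated with CCL20 at 14 nM final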
CXCR6 inh = inhibitors of human CXCR6 receptor; O00574; CHO-K1 PathHunter CXCR6 beta-arrestin, luminescence; inhibition, % at 20 µM; 360,000 tested, 0.36% active; AID 602244; in the data active = inhibition above about 34%, passing the limit was not always enough;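 also: antagonist mode with CXCL16 agonist at 10 nM final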
Target sequence (O00574 whole entry, looked up): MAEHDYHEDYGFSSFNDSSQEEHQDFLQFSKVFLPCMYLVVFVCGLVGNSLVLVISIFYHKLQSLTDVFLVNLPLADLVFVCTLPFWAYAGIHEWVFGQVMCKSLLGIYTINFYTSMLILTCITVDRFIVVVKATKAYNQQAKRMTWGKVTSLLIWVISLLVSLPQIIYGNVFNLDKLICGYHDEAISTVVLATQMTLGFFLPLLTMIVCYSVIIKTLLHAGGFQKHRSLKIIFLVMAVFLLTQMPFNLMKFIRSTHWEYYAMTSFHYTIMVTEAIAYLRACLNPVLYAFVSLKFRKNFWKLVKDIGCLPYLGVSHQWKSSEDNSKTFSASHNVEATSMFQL
MOR ag counter = activates human mu opioid receptor in HTR2A counterscreen; shares compounds with m5-HT2A agonist; U2OS OPRM1 beta-arrestin PathHunter, luminescence; DMSO 0%, DAMGO 9.3 µM 100%; activation, % at 9.3 µM; 2,300 tested, 5.3% active;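 active = mean activation above the mean of DMSO-only wells plus 3 SD, cut at about 0.5% in these data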
HTR2A ag conf = confirmation of mouse HTR2A serotonin receptor agonists | shares compounds with m5-HT2A agonist | CHO-K1 PathHunter beta-arrestin recruitment, luminescence; DMSO 0%, 30 µM serotonin 100% | activation, % at 7.6 µM | 2,300 tested, 19% active | AID 624381;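 active = mean activation across triplicates above the hit threshold derived in the original primary screen, cut at about 15% in these data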
EBI2 conf = EBI2 (human) antagonism, single concentration confirmation; 2,400 tested, 29% active; shares compounds with EBI2 block; EBI2 beta-arrestin luminescence, 7a,25-OHC antagonism; inhibition, % at 5 µM;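 active = inhibition of at least 50%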
EBI2 ag = counter-screen for EBI2 antagonists: EBI2 agonist activity; EBI2-expressing cells, agonist mode, luminescence, 60 min; 0% vehicle, 100% 7α,25-dihydroxycholesterol control; 2,400 tested, under 10 active; activation, % at 5 µM; shares compounds with EBI2 block;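 active = activation of at least 50%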
bGal cs = beta-galactosidase inhibition counter-screen. shares compounds with EBI2 block. purified beta-galactosidase, luminescent Galacton Star, 15 min. inhibition, % at 5 µM. 2,400 tested, 1% active. AID 652176;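 active = replicate-average signal at least 3 plate SD below neutral wells, shown as high inhibition, flagging enzyme-inhibiting false positives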;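 also: higher means stronger loss of beta-gal luminescence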
Of the large screens only hits and unclear results are named; the others gave an inactive call (follow-up assays come after a bar, where shown). Rows were chosen to be rich in hits. Some 2.1% of all compounds tested hit in one or more screens of this group.

Cn1c2ccc(F)cc2c2nnc(SCCN3CCCCC3)nc21	none
O=C1C2ON(c3ccccc3)C(c3ccncc3)C2C(=O)N1c1ccccc1 (configuration not stated)	none
O=C(c1cc2ccccc2o1)N1CCN(S(=O)(=O)c2c(F)cccc2F)CC1	EBI2 block 63 | EBI2 conf inactive | EBI2 ag inactive | bGal cs inactive
CCc1nc2c(OCCOc3ccc(F)cc3)cccn2c1N(C)C(=O)c1ccc(C)cc1	none (no result: APJ agonist, APJ antag, CCR6 antag)
COc1ccc([C@H]2C[C@@H](n3cc(-c4ccc(F)cc4)nn3)[C@H](O)CN2C(=O)c2cccs2)cc1	none (no result: APJ agonist, APJ antag, CCR6 antag)
CCC(=O)N1CCN(c2cc(C)ccc2C)CC1	none
O=C(CCCOC(=O)c1ccc(O)cc1)c1ccccc1	none
CCOC(=O)C1=C(C)Nc2sc(C(=O)c3ccc(F)cc3)c(N)c2C1c1ccc(C(=O)OC)cc1 (configuration not stated)	EBI2 block 36.8 | EBI2 conf inactive | EBI2 ag inactive | bGal cs inactive
Cc1noc(C)c1C(=O)N1CCN(C(=O)c2sc3cc(Cl)ccc3c2Cl)CC1	EBI2 block 42 | EBI2 conf inactive | EBI2 ag inactive | bGal cs inactive
Cc1cccc(-c2nc(C#N)c(NCc3ccco3)o2)c1	none
Cc1cccc(C)c1NC(=S)NNc1ncc(C(F)(F)F)cc1Cl	none
CCOC(=O)c1ccc(Nc2cc(C)nc(-c3ccccc3)n2)cc1	EBI2 block 56.7 | EBI2 conf inactive | EBI2 ag inactive | bGal cs inactive
COc1ccc(N/C=C(\C#N)c2ccc(OCCCF)cc2)cc1	EBI2 block 72 | EBI2 conf inactive | EBI2 ag inactive | bGal cs inactive
CCOc1ccc(NC(=S)Nc2ccc(OCC)cc2)cc1	EBI2 block 80.2 | EBI2 conf 61.8 | EBI2 ag inactive | bGal cs inactive
CCN1C(=O)N[C@@H](c2cccs2)C(C(C)=O)=C1C	none
CC1CCCN(c2ccc(C(=O)Nc3ccc4c(c3)OCO4)cc2[N+](=O)[O-])C1 (configuration not stated)	EBI2 block 46, m5-HT2A agonist 38 | MOR ag counter inactive | HTR2A ag conf inactive | EBI2 conf inactive | EBI2 ag inactive | bGal cs inactive
CCOc1ccc(C(=O)NC(=S)Nc2ccccc2N2CCCCC2)cc1[N+](=O)[O-]	none
CCOC(=O)C1(C)Oc2ccccc2C(c2ccc(OC)cc2)=C1C(=O)OC (configuration not stated)	none (no result: APJ agonist, APJ antag)
CCOCCCNC(=O)C(NC(=O)c1ccc(NC(C)=O)cc1)c1ccccc1 (configuration not stated)	none
COc1ccc(C(c2nnnn2C(C)(C)C)N2CCN(C/C=C/c3ccccc3)CC2)cc1 (configuration not stated)	none (no result: APJ agonist, APJ antag, CCR6 antag)
COc1ccc([C@H]2CC(=O)C=C(c3ccc4cc[nH]c4c3)C2)cc1	EBI2 block 49 | EBI2 conf inactive | EBI2 ag inactive | bGal cs inactive
CN(Cc1cccc(Cl)c1Cl)C(=O)c1cccc(S(=O)(=O)N2CCN(Cc3ccccc3)CC2)c1	EBI2 block 54 | EBI2 conf inactive | EBI2 ag inactive | bGal cs inactive
CCOC(=O)N1CCN(C(=O)COc2ccc(Cl)cc2)CC1	EBI2 block 83 | EBI2 conf 55 | EBI2 ag inactive | bGal cs inactive
O=[N+]([O-])c1ccc(N2CCC(=NOCc3ccc(Cl)cc3)CC2)cc1	EBI2 block 53 | EBI2 conf inactive | EBI2 ag inactive | bGal cs inactive
C=CC[N+](C)(C)c1ccc(CCC(=O)CCc2ccc([N+](C)(C)CC=C)cc2)cc1	none
COc1ccccc1CNc1cc(CSc2ccc(Cl)cc2)nc(C)n1	EBI2 block 49 | EBI2 conf inactive | EBI2 ag inactive | bGal cs inactive
CCc1nc2ccc(F)cc2c(C(=O)NC2CCCCC2C)c1C (configuration not stated)	none
COc1ccc(C2CC(c3ccccc3)=NN2C(=O)COC(=O)c2ccc(S(C)(=O)=O)cc2)cc1 (configuration not stated)	none
O=C1CC(C(=O)N2CCN(S(=O)(=O)c3cccc(F)c3)CC2)CN1Cc1ccccc1Cl (configuration not stated)	EBI2 block 61.7 | EBI2 conf inactive | EBI2 ag inactive | bGal cs inactive
COC(=O)c1ccc(COc2ncnc3c(Cl)cc(Cl)cc23)o1	none
COc1cc(OC)nc(C(NC(=O)C2CCN(Cc3ccc(Oc4ccccc4)cc3)CC2)c2ccccc2C)n1 (configuration not stated)	EBI2 block 53 (no result: APJ agonist, APJ antag, CCR6 antag) | EBI2 conf inactive | EBI2 ag inactive | bGal cs inactive
Cc1ccc(/C=C/C(=O)N2CCN(S(=O)(=O)/C=C/c3ccccc3)CC2)o1	EBI2 block 67 | EBI2 conf inactive | EBI2 ag inactive | bGal cs inactive
CC(C)(C)n1nc(-c2ccc(F)cc2)c2c(N)ncnc21	none
CN(C)CCNc1ncnc2c1ncn2[C@H]1CN(C)C[C@@H](CO)O1	none (no result: APJ agonist, APJ antag, CCR6 antag)
CCOC(=O)CN(C(=O)CSc1nnc(CNc2ccc(C)cc2C)o1)c1ccccc1	EBI2 block 45 | EBI2 conf inactive | EBI2 ag inactive | bGal cs inactive
CCOC(=O)C(=Cc1ccc(-n2ccnc2)cc1)C(=O)OCC	none
O=C1c2cccc(O)c2C(=O)c2c(O)cccc21	none (no result: EBI2 block, m5-HT2A agonist, CCR6 antag, CXCR6 inh)
O=C(NCCN1C(=O)S/C(=C\c2ccc(Cl)cc2)C1=O)c1ccc(F)c(S(=O)(=O)N2CCOCC2)c1	EBI2 block 66.9 | EBI2 conf inactive | EBI2 ag inactive | bGal cs inactive

Screening data: PubChem BioAssay, several laboratories
